# From ChEMBL document CHEMBL3400039, “Design, synthesis and in vitro cell-based evaluation of the anti-cancer activities of hispolon analogs” (Bioorg Med Chem, 2015)
# Calls of active or inactive are those of the source. No cut-off for these calls is given here.
# Legend:
# [1] = (§1) Cytotoxicity against human S1 cells after 72 hrs by MTT assay; type: functional, cell-based; conditions: S1, 72 h
# Summary of the method: (§2)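 Cells kept as adherent monolayers in DMEM with 10% FBS, 37°C, 5% CO2. Trypsin-harvested, seeded at 5 × 10^3 cells/well, then exposed to compound at 0.1 to 100 µM for 72 h. MTT (4 mg/ml) added for 4 h, formazan dissolved in DMSO, absorbance read at 570 nm. At least three experiments, each in triplicate; mean±SD.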
# MDA-MB-231 = assay: Cytotoxicity against human MDA-MB-231 cells after 72 hrs by MTT assay; type: functional, cell-based; conditions: for IC50: MDA-MB-231, 72 h; summary of the method: as §2
# HEK293 [2] = assay: Cytotoxicity against HEK293 cells expressing ABCB1 after 72 hrs by MTT assay; type: functional, cell-based; conditions: Homo sapiens, HEK293, 72 h; summary of the method: as §2
# MCF7 = assay: Cytotoxicity against human MCF7 cells after 72 hrs by MTT assay; type: functional, cell-based; conditions: for IC50: MCF7, 72 h; summary of the method: as §2
# MDCK = assay: Cytotoxicity against MDCK cells after 72 hrs by MTT assay; type: cell-based; conditions: Canis lupus familiaris; summary of the method: as §2
# PC-3 [3] = assay: Induction of morphological changes in human PC3 cells up to 100 uM after 68 hrs by inverted microscopy; type: functional, cell-based
# Summary of the method: (§3)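 Cells grown in DMEM/10% FBS and treated in triplicate for 68 h. Photographed with an inverted microscope at 20X alongside untreated wells. Images scored double-blind for cell size, shape, number and debris.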
# [4] = (§4) Cytotoxicity against human HCT116 cells after 72 hrs by MTT assay; type: functional, cell-based; conditions: HCT-116, 72 h; summary of the method: as §2
# HEK293 [5] = assay: Resistance index, ratio of IC50 for HEK293 cells expressing ABCB1 to IC50 for HEK293 cells expressing pcDNA3.1; parameters: species or system Homo sapiens
# Summary of the method: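 Fold resistance is the IC50 in P-glycoprotein-overexpressing HEK293/ABCB1 cells divided by the IC50 in empty-vector HEK293/pcDNA3.1 cells. IC50s from the 72 h MTT assay; paclitaxel was the positive-control ABCB1 substrate.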
# HCT-116 [6] = assay: Induction of morphological changes in human HCT116 cells up to 100 uM after 68 hrs by inverted microscopy; type: functional, cell-based; summary of the method: as §3
# [7] = (§5) Cytotoxicity against human PC3 cells after 72 hrs by MTT assay; type: functional, cell-based; conditions: PC-3, 72 h; summary of the method: as §2
# HCT-116 [8] = assay: Induction of apoptosis in human HCT116 cells at 0.5 uM after 4 hrs by Alexa fluor 488 annexin V staining based flow cytometry (reference value: 5.58%); type: functional
# Summary of the method: (§6)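 HCT-116 cells in 6-well plates, exposed in complete medium with or without compound (0.5 or 5 µM) for 4 h. Harvested and stained with MitoTracker Red for 30 min at 37°C, washed in PBS, then given Alexa Fluor 488 annexin V in annexin-binding buffer for 15 min. Flow cytometry with emission read at 530 and 585 nm; quadrant analysis against untreated control.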
# HCT-116 [9] = assay: Reduction in mitochondrial membrane potential in human HCT116 cells after 4 hrs by Mitotracker red staining based flow cytometry (reference value: 27.56%); type: functional, cell-based; summary of the method: as §6
# HEK293 [10] = assay: Ratio of IC50 for HEK293 cells expressing pcDNA3.1 to IC50 for human S1 cells
# Summary of the method: (§7)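 Selectivity ratio of the IC50 in empty-vector HEK293/pcDNA3.1 cells to the IC50 in each cancer line. IC50s from the 72 h MTT assay (0.1–100 µM, Bliss method, ≥3 experiments in triplicate).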
# HCT-116 [11] = assay: Induction of apoptosis in human HCT116 cells at 5 uM after 4 hrs by Alexa fluor 488 annexin V staining based flow cytometry (reference value: 5.58%); type: functional; summary of the method: as §6
# S1 = assay: as §1; type: functional, cell-based; summary of the method: as §2
# HEK293 [12] = assay: Ratio of IC50 for HEK293 cells expressing pcDNA3.1 to IC50 for human PC3 cells; summary of the method: as §7
# HCT-116 [13] = assay: Potency index, ratio of IC50 for hispolon to IC50 for compound for human HCT116 cells after 72 hrs by MTT assay; type: functional
# Summary of the method: (§8)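 Ratio of the hispolon IC50 to the analog IC50 in the same cancer line. Both IC50s come from the 72 h MTT assay (0.1–100 µM), with survival curves fitted by the Bliss method.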
# DU-145 [14] = assay: Cytotoxicity against human DU145 cells after 72 hrs by MTT assay; type: functional, cell-based; summary of the method: as §2
# HCT-116 [15] = assay: Reduction in mitochondrial membrane potential in human HCT116 cells at 0.5 uM after 4 hrs by Mitotracker red staining based flow cytometry (reference value: 27.56%); type: functional; parameters: scale not given: the % may be the effect or the level left; summary of the method: as §6
# HEK293 [16] = assay: Cytotoxicity against HEK293 cells expressing pcDNA3.1 after 72 hrs by MTT assay; type: cell-based; conditions: Homo sapiens, HEK293, 72 h; summary of the method: as §2
# PC-3 [17] = assay: Potency index, ratio of IC50 for hispolon to IC50 for compound for human PC3 cells after 72 hrs by MTT assay; type: functional; summary of the method: as §8
# PC-3 [18] = assay: Induction of morphological changes in human PC3 cells assessed as increase in cell size at 1 uM after 68 hrs by inverted microscopy; type: functional, cell-based; summary of the method: as §3
# DU-145 [19] = assay: Potency index, ratio of IC50 for hispolon to IC50 for compound for human DU145 cells after 72 hrs by MTT assay; type: functional; summary of the method: as §8
# HCT-116 [20] = assay: as §4; type: functional, cell-based; summary of the method: as §2
# HCT-116 [21] = assay: Reduction in mitochondrial membrane potential in human HCT116 cells at 5 uM after 4 hrs by Mitotracker red staining based flow cytometry (reference value: 27.56%); type: functional; parameters: scale not given: the % may be the effect or the level left; summary of the method: as §6
# HEK293 [22] = assay: Ratio of IC50 for HEK293 cells expressing pcDNA3.1 to IC50 for human DU145 cells; summary of the method: as §7
# [23] = Potency index, ratio of IC50 for hispolon to IC50 for compound for human S1 cells after 72 hrs by MTT assay; type: functional; summary of the method: as §8
# HEK293 [24] = assay: Ratio of IC50 for HEK293 cells expressing pcDNA3.1 to IC50 for human HCT116 cells; summary of the method: as §7
# HCT-116 [25] = assay: Induction of morphological changes in human HCT116 cells assessed as increase in cell size at 1 uM after 68 hrs by inverted microscopy; type: functional, cell-based; summary of the method: as §3
# PC-3 [26] = assay: as §5; type: functional, cell-based; summary of the method: as §2
smiles,measurement,setting,value
COc1cc(CCC(=O)CC(C)=O)ccc1O,IC50,[1],98.2 µM
same,IC50,MDA-MB-231,> 100 µM
same,IC50,HEK293 [2],92.5 µM
same,IC50,MCF7,> 100 µM
same,IC50,MDCK,72.5 µM
same,Activity,PC-3 [3],inactive
same,IC50,[4],80.8 µM
same,Ratio IC50,HEK293 [5],1
same,Activity,HCT-116 [6],inactive
same,IC50,[7],> 100 µM
COc1cc(/C=C/C(=O)CC(C)=O)ccc1O,Activity,HCT-116 [8],2.64%
same,Activity,HCT-116 [9],Dose-dependent effect
same,Ratio IC50,HEK293 [10],9
same,Activity,HCT-116 [11],11.69%
same,IC50,[1],1.8 µM
same,Activity,S1,Dose-dependent effect
same,Ratio IC50,HEK293 [12],2
same,Ratio IC50,HCT-116 [13],3.7
same,Activity,DU-145 [14],Dose-dependent effect
same,IC50,"DU-145 [14]; DU-145, 72 h",5.2 µM
same,Activity,HCT-116 [15],84.88%
same,IC50,HEK293 [16],15.8 µM
same,Activity,MDA-MB-231,Dose-dependent effect
same,IC50,MDA-MB-231,9.7 µM
same,Ratio IC50,PC-3 [17],2
same,IC50,HEK293 [2],18.9 µM
same,Activity,MCF7,Dose-dependent effect
same,IC50,MCF7,7.4 µM
same,IC50,MDCK,13.1 µM
same,Activity,PC-3 [18],Active
same,Ratio IC50,DU-145 [19],5.5
same,IC50,[4],1.4 µM
same,Activity,HCT-116 [20],Dose-dependent effect
same,Ratio IC50,HEK293 [5],1.2
same,Activity,HCT-116 [21],72.74%
same,Ratio IC50,HEK293 [22],3
same,Ratio IC50,[23],4.7
same,Ratio IC50,HEK293 [24],11
same,Activity,HCT-116 [25],Active
same,IC50,[7],6.3 µM
same,Activity,PC-3 [26],Dose-dependent effect
